{
  "source": "ChEMBL document CHEMBL1139721",
  "about": "“Inhibition of P-glycoprotein-mediated multidrug efflux by aminomethylene and ketomethylene analogs of reversins” (Bioorg Med Chem Lett, 2006)",
  "note": "Peptide text beside a SMILES is read from it. * marks the point of attachment. Cbz = O=C(OCc1ccccc1)*; Boc = CC(C)(C)OC(=O)*; OcHex = C1CCC(O*)CC1; OBn = c1ccc(CO*)cc1; OtBu = CC(C)(C)O*",
  "data": [
    {"tested_on": "K562/R7", "experiment": "Inhibition of P-glycoprotein-mediated daunorubicin efflux in K562/R7 cells at 10 uM relative to control", "format": "cell-based", "conditions": "Homo sapiens", "outline": "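K562/R7 human leukemic cells with high P-glycoprotein expression, 1 million per mL RPMI 1640, incubated 1 h at 37 °C with daunorubicin (10 μM final) with or without inhibitor at 10 µM. Cells washed twice in ice-cold PBS, held on ice, then read by flow cytometry. Activity expressed relative to cyclosporin A (2 μM final, set as 100%). Duplicates, at least three separate experiments; SD reported.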", "units": {"inhibition": "%"}, "values": [
      {"compound": "O=C(CCC(=O)N[C@@H](CCC(=O)OC1CCCCC1)C(=O)OCc1ccccc1)N[C@@H](CCC(=O)OCc1ccccc1)C(=O)OCc1ccccc1", "inhibition": 94.5},
      {"compound": "CC(C)(C)OC(=O)N[C@@H](CC(=O)OCc1ccccc1)C(=O)CCC(=O)N[C@@H](CCCCNC(=O)OCc1ccccc1)C(=O)OC(C)(C)C", "inhibition": 86.6},
      {"compound": "CC(C)(C)OC(=O)N[C@@H](CCC(=O)OC1CCCCC1)C(=O)N[C@@H](CCCCNC(=O)OCc1ccccc1)C(=O)OC(C)(C)C", "note": "(Boc-Glu(OcHex)-Lys(Cbz)-OtBu)", "inhibition": 85.4},
      {"compound": "CC(C)C(OC(=O)CC[C@@H](C(=O)OCc1ccccc1)N(CCCC(=O)N[C@@H](CCC(=O)OCc1ccccc1)C(=O)OCc1ccccc1)CCCC(=O)N[C@@H](CCC(=O)OCc1ccccc1)C(=O)OCc1ccccc1)C(C)C", "inhibition": 3.35},
      {"compound": "O=C(CCCN[C@@H](CC(=O)OCc1ccccc1)C(=O)OCc1ccccc1)N[C@@H](CCC(=O)OCc1ccccc1)C(=O)OCc1ccccc1", "inhibition": 82.2},
      {"compound": "CC(C)C(OC(=O)CC[C@H](NCCCC(=O)N[C@@H](CCC(=O)OCc1ccccc1)C(=O)OCc1ccccc1)C(=O)OCc1ccccc1)C(C)C", "inhibition": 54.7},
      {"compound": "CC(C)C(OC(=O)CC[C@H](NC(=O)OC(C)(C)C)C(=O)N[C@@H](CCCCNC(=O)OCc1ccccc1)C(=O)OC(C)(C)C)C(C)C", "inhibition": 52.7},
      {"compound": "CC(C)(C)OC(=O)N[C@H](CN[C@@H](CCCCNC(=O)OCc1ccccc1)C(=O)OC(C)(C)C)CC(=O)OCc1ccccc1", "inhibition": 74.1},
      {"compound": "CC(C)(C)OC(=O)N[C@@H](CCC(=O)OCc1ccccc1)CN[C@@H](CCCCNC(=O)OCc1ccccc1)C(=O)OC(C)(C)C", "inhibition": 79.1},
      {"compound": "CC(C)(C)OC(=O)N[C@@H](CC(=O)OCc1ccccc1)C(=O)N[C@@H](CCCCNC(=O)OCc1ccccc1)C(=O)OC(C)(C)C", "note": "(Boc-Asp(OBn)-Lys(Cbz)-OtBu)", "inhibition": 72.7},
      {"compound": "O=C(CCC(=O)N[C@@H](CCC(=O)OCc1ccccc1)C(=O)OCc1ccccc1)N[C@@H](CCC(=O)OCc1ccccc1)C(=O)OCc1ccccc1", "inhibition": 93.7},
      {"compound": "O=C(CCCN[C@@H](CCC(=O)OC1CCCCC1)C(=O)OCc1ccccc1)N[C@@H](CCC(=O)OCc1ccccc1)C(=O)OCc1ccccc1", "inhibition": 98.3}
    ]}
  ]
}
